# DNMT1 block: blocks human DNA methyltransferase DNMT1 | inhibition (reported as % activation of signal), % at 10 µM | P26358 | actives 0.83% (n = 360,000) | AID 588458 | DNMT1 molecular beacon, Hinp1I cleavage, fluorescence
# LMPTP block: LMPTP (human) inhibition; P24666; recombinant LMPTP-A, OMFP fluorogenic substrate, fluorescence intensity; inhibition, % at 20 µM; actives 0.22% (n = 360,000); AID 651560;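 active = compounds that cut the enzyme signal by at least half of the control window in the single-dose screen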;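 note: plate controls were DMSO wells with enzyme plus substrate for no effect and substrate without enzyme for full effect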
#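 Test system – LMPTP-A phosphatase enzyme · Quantity – 0.625 nM LMPTP-A final · Reagent – OMFP substrate, 400 µM final · Dosing – one test concentration per compound, 20 µM, with 3% DMSO overall · Timing – 50 min enzyme reaction at room temperature, protected from light · Detection – fluorescence intensity · Controls – substrate-only low control, DMSO enzyme-plus-substrate high control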
# Scp1 inh: Scp-1 (human) phosphatase inhibition. Recombinant Scp1, phosphopeptide, malachite green phosphate absorbance. actives 0.88% (n = 340,000). inhibition, % at 20 µM. Q9GZU7;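 active = inhibition above about 50% at 20 µM, limit read from the data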;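 note: plate controls were DMSO wells with enzyme for no effect and wells lacking enzyme for full effect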
# Target sequence (Q9GZU7 76-261 limits assumed): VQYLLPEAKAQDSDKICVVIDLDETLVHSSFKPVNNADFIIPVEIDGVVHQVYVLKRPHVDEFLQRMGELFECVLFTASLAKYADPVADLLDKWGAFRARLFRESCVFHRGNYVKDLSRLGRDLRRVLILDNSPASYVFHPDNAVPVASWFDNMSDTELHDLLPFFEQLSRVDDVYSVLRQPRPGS
#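 System: truncated SCP-1 phosphatase (76-261aa); medium: Tris acetate buffer pH 5.5 with MgCl2 and Tween-20; incubation: 45 min room-temperature reaction, 5 min colour, 30 min stabiliser; compound: single 20 µM dose, 1% DMSO; reagent: Phosphorylated 17-residue peptide substrate; read-out: % inhibition at 20 µM; technique: colorimetric free-phosphate detection, absorbance 630 nm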
# SUMO1 PPI mod: SUMO1-SIM interaction modulation | SUMO1 binding to a labelled peptide, TR-FRET, 1 h | inhibition, % at 20 µM | actives 0.33% (n = 360,000) | AID 602429; in the data active = inhibition above about 37%
# Target sequence (P63165 whole entry, looked up): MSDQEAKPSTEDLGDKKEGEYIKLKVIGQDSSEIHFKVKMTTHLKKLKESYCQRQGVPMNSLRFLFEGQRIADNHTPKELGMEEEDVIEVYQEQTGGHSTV
# CSN inh: blocks human CSN-mediated cullin deneddylation | Purified CSN, SCF-Nedd8-OG deneddylation, fluorescence polarization | actives 0.38% (n = 360,000) | inhibition, % at 12.5 µM | AID 651999;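 active = pattern-corrected inhibition above about 35%, with an unprinted fluorescence ratio check between 0.5 and 1.5, limit read from the data, passing the limit was not always enough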;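 note: 0% = enzyme with substrate and 100% = substrate without enzyme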
# Target sequence (Q92905 whole entry, looked up, one chain of several): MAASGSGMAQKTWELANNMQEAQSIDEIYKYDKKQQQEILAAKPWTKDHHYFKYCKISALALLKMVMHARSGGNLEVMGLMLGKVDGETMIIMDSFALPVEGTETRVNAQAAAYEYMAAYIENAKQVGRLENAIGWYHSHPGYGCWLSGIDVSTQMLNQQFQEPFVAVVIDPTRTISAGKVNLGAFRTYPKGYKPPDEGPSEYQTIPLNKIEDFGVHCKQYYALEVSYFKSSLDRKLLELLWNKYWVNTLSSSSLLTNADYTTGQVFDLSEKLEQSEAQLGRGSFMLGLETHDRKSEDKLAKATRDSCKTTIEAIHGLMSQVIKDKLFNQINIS
#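 Detection – fluorescence polarization · System – HEK293T-derived human Csn5 enzyme · Controls – substrate-only high control, full reaction low control · Timing – 90 min, room temperature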
# STEP block: inhibitors of human striatal-enriched phosphatase STEP; P54829; recombinant STEP, OMFP fluorogenic substrate, fluorescence; inhibition, % at 20 µM; actives 0.25% (n = 360,000); AID 588621;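 active = inhibition at 20 µM, scaled per plate between control wells, above about 37%, limit read from the data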;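 note: 0% = DMSO with enzyme and substrate and 100% = substrate only without enzyme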
#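 Also added – OMFP at 25 µM · Test system – STEP tyrosine phosphatase · Technique – FITC-channel fluorescence of OMFP product · Schedule – 20 min at room temperature, dark · Evaluation – control-normalized % inhibition with plate pattern correction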
# CSN5 deneddyl: validation of inhibitors of human CSN-mediated cullin deneddylation. shares compounds with CSN inh. Csn5 deneddylation of SCF-Nedd8OG, fluorescence polarization, 90 min. actives 62% (n = 540). inhibition, % at 16.6 µM. AID 720654;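 note: 0% = DMSO with enzyme and 100% = no enzyme wells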
# MMP2 cntr CSN: blocks human MMP-2 in a CSN deneddylation counter-screen; actives 33% (n = 540); inhibition, % at 16.6 µM; shares compounds with CSN inh; recombinant MMP-2, FRET substrate fluorescence, 60 min;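 active = corrected plate-normalized z-score of 5 or more, or -5 or less, or inhibition of 15% or more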;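 note: plate controls were DMSO wells with enzyme for no effect and buffer wells lacking MMP-2 for full effect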
# Thrombin cntr: counter-screen for CSN deneddylation inhibitors: bovine thrombin inhibition; actives 49% (n = 540); bovine thrombin cleavage of Ub4-pepOG, fluorescence polarization; shares compounds with CSN inh; inhibition, % at 16.6 µM; AID 720656;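 active = inhibition at or above a set limit, with a fluorescence interference ratio between 0.5 and a set maximum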
# An asterisk follows results filed as active; . = no result given. The list is not random: actives were taken first. Their share in the collection is about 1.9%. Cut-off read from the data, not from the text of the source, unless noted: active = inhibition above about 50%; inactive = the rest.
SMILES,DNMT1 block,LMPTP block,Scp1 inh,SUMO1 PPI mod,CSN inh,STEP block,CSN5 deneddyl,MMP2 cntr CSN,Thrombin cntr
O=C1Nc2ccccc2C1(c1ccccc1)c1ccccc1,-2.7,0.1,-17.3,-3.3,0.6,-3.4,.,.,.
CCOC(=O)C1=C(C)N=c2sc(=Cc3cc(Cl)c(OCC(=O)O)c(Cl)c3)c(=O)n2C1c1cccc(OC)c1 (stereo not drawn),12.7,1.7,.,5.4,64.1*,4.1,16.6,1.9,49.2*
CC1=C(C(=O)OCc2ccccc2)C(c2cccc([N+](=O)[O-])c2)NC(=O)N1CCCCCC(=O)O (stereo not drawn),5.9,-1.3,-3.8,-7.8,-0.7,0.4,.,.,.
CCOC(=O)C1CCN(S(=O)(=O)c2ccc(CN3C(=O)c4cccnc4C3=O)cc2)CC1,3.1,-0.2,-3.4,-19.3,0.9,1.9,.,.,.
Cc1ccc(S(=O)(=O)c2cc(Nc3ccccc3)ccc2O)cc1,-22.8,1.9,-5.8,-6.6,9.4,-1.4,.,.,.
O=C(O)CCCCCN1C(=O)/C(=C\c2ccc(-c3ccc(Cl)cc3)o2)SC1=S,14.4,78.8*,88.7*,70.1*,61.2*,6.7,74.0*,16.4*,24.7*
N=C1/C(=C\c2ccc(-c3cccc(Cl)c3)o2)C(=O)N=C2SC=C(c3ccccc3)N12,60.9*,7.7,-6.3,18.8,37.8*,6.3,64.5*,10.0,23.4*
CN(C)c1ccc(NC(=O)CSc2nnc(-c3ccco3)c(-c3ccco3)n2)cc1,-8.4,26.8,-3.4,-8.5,30.5,3.6,.,.,.
CN(C)c1ccc(/C=C/C=C2/SC(=S)N(c3ccccc3)C2=O)cc1,-4.9,19.2,-4.9,-20.4,37.7*,14.1,66.7*,-10.1,35.4*
CCOc1cc(/C=C2\C(=N)N3N=CSC3=NC2=O)ccc1OS(=O)(=O)c1ccccc1,3.6,0.8,-1.6,8.6,2.5,-0.1,.,.,.
COc1ccc(NC(=S)Nc2ccc3nsnc3c2)cc1,64.3*,10.2,14.3,58.0*,49.2*,6.3,94.0*,29.8*,-28.4
CCN1C(=O)/C(=C/C=C2\N(CC)c3cc(S(=O)(=O)N(C)C)ccc3N2c2ccccc2)SC1=S,-5.3,18.5,-2.5,23.4,74.5*,-74.8,63.5*,-6.2,34.2*
CCN(CC)c1ccc(/C=C2\CCC(/C=N/NC(=O)c3ccc(=O)n(C)c3)=C2N2CCOCC2)cc1,0.4,1.9,-4.6,-15.4,69.3*,-11.0,49.8,-32.5*,37.1*
CCC(CO)Oc1cc(NC(=O)c2ccccc2N)c2ncn(C(C)C)c2c1 (stereo not drawn),-7.4,-1.2,0.6,6.4,4.9,-3.3,.,.,.
CC(=O)NC(c1ccc(F)c(F)c1)c1nc(-c2cccc(C(C)C)c2)cs1 (stereo not drawn),10.8,1.9,.,1.2,-0.9,-3.4,.,.,.
CC(O)CC(=O)OC[C@]12CC[C@H]3[C@@](C)(CC[C@H]4C(C)(C)CCC[C@]34C)[C@@H]1CC(C1=CC(=O)OC1O)O2 (stereo partly drawn),38.7,1.8,.,0.3,46.0*,-0.8,30.7,2.0,-4.0
O=[N+]([O-])c1ccc(N/N=C/c2c[nH]c3ccccc23)c(S(=O)(=O)Nc2ccc(Cl)cc2)c1,-23.4,9.8,-9.8,-6.3,38.5*,-9.3,81.7*,6.8,12.1
Cc1ccc(S(=O)(=O)/N=C2/NC(=O)/C(=C/c3cccnc3)S2)cc1,3.6,-1.2,5.8,13.0,1.5,0.3,.,.,.
O=C1/C(=C/C=C/c2ccco2)SC(=S)N1c1ccc(O)cc1,93.5*,58.1*,59.4*,60.0*,57.2*,16.0,63.8*,31.2*,42.2*
N#CC(c1ccccc1)N(CCCCl)C(=O)c1ccc(Br)cc1 (stereo not drawn),1.7,0.5,-10.2,0.1,-6.9,2.1,.,.,.
CC(=O)Cn1c(C(F)(F)F)nc2ccccc21,2.3,-0.6,2.9,-0.1,2.9,4.5,.,.,.
COC(=O)c1ccc2c(c1)C(C)(C)C(/C=C/c1ccc(O)cc1)=[N+]2C,-19.0,6.5,99.4*,-10.1,47.6*,-6.4,61.8*,-16.9,35.1*
c1ccc2sc(-c3ccncc3)nc2c1,-1.7,-1.7,-10.4,-11.5,4.0,0.3,.,.,.
N#Cc1c(NC(=O)/C=C/C(=O)O)sc2c1CCN(Cc1ccccc1)C2,37.0,47.4*,67.5*,10.2,41.6*,2.0,40.3,2.4,45.6*
O=C(O)c1cccc(-c2ccc(/C=c3/sc4nc5ccccc5n4c3=O)o2)c1,86.8*,49.2,96.3*,103.3*,128.9*,93.9*,-45.5,19.0*,78.4*
SMILES,DNMT1 block,LMPTP block,Scp1 inh,SUMO1 PPI mod,CSN inh,STEP block,CSN5 deneddyl,MMP2 cntr CSN,Thrombin cntr
COc1cc(/C=C2\Oc3cc(O)ccc3C2=O)ccc1O,3.4,1.2,-1.4,-36.1,40.1*,-0.9,98.1*,-7.2,28.8*
Cc1cccc(N2CCN(C(=S)Nc3ccc4nc(N5CCN(C)CC5)cc(C)c4c3)CC2)c1C,4.4,-2.7,0.9,-29.1,35.6*,10.7,96.7*,13.8,-4.8
CCOC(=O)C1CCN(C(=O)c2ccc(OCC(=O)Nc3cccc(C(F)(F)F)c3)c(OC)c2)CC1,1.3,0.9,-9.0,-4.4,2.6,1.5,.,.,.
CCc1ccccc1NC(=O)C1C2C=CC(O2)C1C(=O)O (stereo not drawn),-2.1,-1.9,-7.0,5.5,-2.7,0.3,.,.,.
O=C(C1CC1)N1CCN(C(c2ccccc2)c2ccccc2)CC1,-6.2,-1.0,-2.0,-4.5,2.1,0.3,.,.,.
CCOc1ccc(N2CSC3=C(C#N)C(c4ccco4)CC(=O)N3C2)cc1 (stereo not drawn),3.8,-0.7,-3.8,1.3,-2.4,0.5,.,.,.
O=C(O)CCCN1C(=O)/C(=C/c2ccc(-c3nc4ccccc4s3)o2)SC1=S,103.6*,8.9,58.9*,33.8,121.9*,61.6*,.,1.2,-13.4
CCOC(=O)/C(=C/c1ccc(N2CCC(c3ccccc3)=N2)cc1)C(C)=O,-6.4,9.0,-3.1,-13.6,39.6*,-13.2,189.3*,-71.1*,-31.7
CCC1C/C(=C\c2cc(OC)c(OC)cc2OC)C(=O)/C(=C/c2cc(OC)c(OC)cc2OC)C1 (stereo not drawn),-19.1,3.3,-10.1,9.4,35.3*,1.4,64.0*,-10.3,47.7*

# Bioassay records: PubChem, Sanford-Burnham Center for Chemical Genomics
